The values below come from publication PMC3178889 (Nature neuroscience, 2011).

“Also recorded” adds a separate entry of the source. No end group written: not given here. *: point of attachment. Myristoyl = CCCCCCCCCCCCCC(=O)*; Lauroyl = CCCCCCCCCCCC(=O)*

Series [1] has as its system binding of Tα to UNC119. The arrangement: species or system bovine. As to conditions: GST-UNC119 pulldown from retina lysate in the presence of peptide; immunoblot. Background: In western blotting, separated proteins are transferred to a membrane and probed.
Series [2] deals with human UNC119 (Homo sapiens, UniProt Q13432). The series is described as follows: Isothermal titration calorimetry. It is filed as binding. As to conditions: ITC; for binding relative to the lauroyl Tα peptide: compared with lauroyl-GAGASAEEKH
Background: In ITC the heat of successive injections is recorded.

The test system of series [3] is GST-UNC119. Kind of series: GST-UNC119 pulldown of proteins from retina lysates or HEK cells. The format is binding, bovine.
Series [4] deals with rod photoreceptors. As to conditions: passive diffusion after light activation; cited from earlier work.
The test system of series [5] is Tα. The series is described as follows: GST-UNC119B pulldown from bovine retina lysate. The format is binding. As to conditions: unpublished results of the authors.
The test system of series [6] is GTPase activity of Tα (purified Tαβγ). The series is described as follows: GTPase activity of purified Tαβγ in the presence of depleted ROS membranes. The format is biochemical. Put shortly:
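Purified native transducin (Tαβγ) reconstituted with depleted rod outer segment membranes, which carry rhodopsin and a trace of residual transducin. […] Components (transducin, UNC119, depleted membranes) checked by SDS-PAGE.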

The test system of series [7] is transducin. As to conditions: absence of rhodopsin; cited from earlier work.

As for GAGASAEEKH, the “competition for binding of Tα to UNC119” value in series [1] is listed as “did not”.
Consider Lauroyl-GAGASAEEKH, for which the “competition for binding of Tα to UNC119” value in series [1] is given as “competes for binding”.
For Lauroyl-GSCQSNENSE, the “binding relative to the lauroyl Tα peptide” value in series [2] (listed as Lauroyl-ODR-3) is given as “more than one order of magnitude weaker”; in series [2] (listed as ODR-3 N-terminal peptide), “lower affinity interaction”.
As for Myristoyl-GAGASAEEKH, the “interaction with recombinant human UNC119” value in series [2] was “tight binding”. The “number of binding sites” value in series [2] (one-site model) was “single site”.
Turning to “Tα(G2A): Tα with G2 replaced with alanine, a mutation preventing Tα acylation”, in series [3] (bovine Tα or Tα(G2A) expressed in HEK cells, anti-Tα blot), the “interaction with GST-UNC119 in pulldown of protein expressed in HEK cells” value is “does not interact; also recorded: did not interact”.
“Tα: rod photoreceptor transducin α-subunit”: the “t1/2 of light-induced translocation to the inner segment” value in series [4] is 3 to 5 min. The “interaction with GST-UNC119 in pulldown from retina lysate” value in series [3] (bovine or mouse retina lysate, Coomassie/LC-MS/MS or immunoblot) was “UNC119 interacts with Tα; also recorded: is pulled down”.
As for Tβγ: transducin βγ subunits, the “t1/2 of light-induced translocation to the inner segment” value in series [4] is recorded as “approximately 12 min”.
Regarding “UNC119B: isoform encoded by UNC119B gene, 61% similar and 52% identical to UNC119”, the “pulldown of Tα by GST-UNC119B” value in series [5] was “pulls down Tα from bovine retina lysate”.
“transducin: purified native heterotrimeric transducin”: in series [6] (depleted ROS membranes reconstituted with transducin), the “Kcat of GTPase” value was 1.5 moles GTPhydrolyzed/mol transducin/min. Further, the “GTPase activity rate of the reconstituted system” value in series [6] (purified Tαβγ in the presence of ROS membranes, Fig. 5C red line) stood at 1.5 mole GTP/min. Also, the “GTP/GDP exchange rate constant” value in series [7] is given as 10^−4 /sec.
